Assay outcomes from PubChem.
Rows were chosen to be rich in hits. Some 1.3% of all compounds tested hit in one or more screens of this group.
Dynein cargo inh – inhibitors of GR-EGFP nuclear translocation, primary screen, dynein cargo transport inhibitor project, imaging, high-content, 3617.4 mouse cells; test concentration mostly 20 µM; stimulated with dexamethasone, 1 µM; active compounds read low; hit rate 0.47% among 220,000; z-score, hits read low;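 active = plate z-score of nuclear minus cytoplasmic receptor signal below a set negative limit, without overly bright fluorescence or cell loss, cut at about -3.5 in these data, passing the limit was not always enough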;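 also: z-score of nuclear minus cytoplasmic ring GR-EGFP intensity difference per well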
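Also added: dexamethasone, 1.0 µM final. Medium: tet-free, stripped-serum medium. Detection: fixed, Hoechst-stained cells imaged at 10x for EGFP. Read-out: nuclear-to-cytoplasmic GR-EGFP distribution per well. Times: induction 48 h, compound 1 h, agonist 30 min.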
TbHK1 inh – Trypanosoma brucei hexokinase 1 inhibitors, primary screen, biochemical, G6PDH-coupled NADH absorbance, MLSCN library; hexokinase 1 [Trypanosoma brucei]; recombinant TbHK1, G6PDH-coupled NADH A340; inhibition, % at 10 µM; hit rate 0.11% among 220,000; AID 1430, 2008;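 active = inhibition of 50% or more in the single-dose primary screen; inactive = inhibition below 50%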
S1P4 antagonist – S1P4 receptor antagonists, primary screen, cell-based | S1P4-expressing cells, antagonist mode, reporter read-out | inhibition, % at 4.98 µM | hit rate 0.26% among 220,000 | AID 1510, 2009; in the data active = inhibition above about 29%;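 also: 0% = wells stimulated with agonist and 100% = vehicle wells without agonist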
Calb biofilm kill – clotrimazole potentiators killing C. albicans biofilm, primary screen, 4-compound mixtures; C. albicans biofilm persisters + clotrimazole, fluorescence viability; primary screen in compound mixtures of four per well; inhibition, % at 7.6 µM; hit rate 0.02% among 120,000; AID 1242, 2008;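 active = inhibition above 30.3% in the primary screen of four-compound pools, then above 30% when the compound was retested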;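 also: compounds exposed to preformed 24 h biofilms for 48 h; 0% = untreated biofilm control and 100% = clotrimazole plus chlorhexidine kill blank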
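Assay system: C. albicans biofilms / Medium: RPMI/MOPS medium, pH 7.0 / Schedule: biofilm formation 24 h, compound exposure 48 h, 37 °C / Measured by: Alamar Blue fluorescence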
S1P3 antag – S1P3 receptor antagonists, primary screen, cell-based; CHO S1P3 NFAT-BLA reporter, FRET fluorescence, antagonist mode; hit rate 0.27% among 170,000; inhibition, % at 4.98 µM; Sphingosine 1-phosphate receptor 3 (Homo sapiens), Q99500; AID 485, 2006;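 active = inhibition above the plate cutoff, the mean inhibition of test wells on that plate plus 3 SD, cut at about 28% in these data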;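 also: cells challenged with S1P at its EC80 of 0.8 µM; blue over green emission ratio from cleaved BLA substrate after 4 h stimulation; 0% = S1P-stimulated wells and 100% = unstimulated DMSO-only wells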
S1P4 ag – S1P4 receptor agonists, primary screen, cell-based. S1P4-expressing cell line, agonist reporter assay. activation, % at 4.98 µM. hit rate 0.35% among 220,000; in the data active = activation above about 11%;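 also: 0% = DMSO vehicle and 100% = reference agonist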
S1P4 ag conf – S1P4 receptor agonists, retest, confirmation, cell-based, high throughput | S1P4 agonist cell-based reporter assay | hit rate 7% among 740 | shares compounds with S1P4 ag | activation, % at 4.98 µM; in the data active = activation above about 12%;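 also: 0% = vehicle and 100% = full reference agonist response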
S1P1 ag – S1P1 receptor agonists, human, counter-screen for S1P4 agonist project, cell-based | shares compounds with S1P4 ag | S1P1 agonist cell-based assay, activation | activation, % at 4.98 µM | hit rate 4% among 740; in the data active = activation above about 21%;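 also: 0% = vehicle wells and 100% = reference agonist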
Target sequence (P21453 whole entry, looked up): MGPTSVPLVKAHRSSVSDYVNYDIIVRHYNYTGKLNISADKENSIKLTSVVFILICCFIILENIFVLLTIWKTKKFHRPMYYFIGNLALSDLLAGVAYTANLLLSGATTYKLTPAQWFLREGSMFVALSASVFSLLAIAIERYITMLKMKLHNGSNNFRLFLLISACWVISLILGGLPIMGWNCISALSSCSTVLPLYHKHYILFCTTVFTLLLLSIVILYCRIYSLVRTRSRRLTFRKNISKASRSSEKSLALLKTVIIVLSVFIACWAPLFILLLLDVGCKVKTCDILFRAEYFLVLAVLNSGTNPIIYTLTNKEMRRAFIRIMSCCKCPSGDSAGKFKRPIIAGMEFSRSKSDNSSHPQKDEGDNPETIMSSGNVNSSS
An asterisk follows results filed as active; . = no result shown; ! = not active in a repeat.

SMILES	Dynein cargo inh	TbHK1 inh	S1P4 antagonist	Calb biofilm kill	S1P3 antag	S1P4 ag	S1P4 ag conf	S1P1 ag
COc1cc(C2NC(=O)C(C#N)=C(Nc3cccc(C)c3)S2)ccc1O (stereo not given)	-0.063	-33	12	21	-8	22*!	0	1
O=C(c1ccc(S(=O)(=O)N2CCCCC2)cc1)N1CCN(c2ccccc2)CC1	-1.2	27	-14	.	4	3	.	.
NS(=O)(=O)c1ccc(N2N=C(c3ccc(Br)cc3)CC2c2ccc(F)cc2)cc1 (stereo not given)	-3.3	0	-23	.	.	24*	43*	112*
CN1CCN(Cc2c(O)ccc3cc(-c4ccccn4)c(=O)oc23)CC1	0.26	-17	11	29	-4	18*	10	7
O=C(Cn1cnc(Cl)c1Cl)c1ccc(F)cc1	0.48	-2	-16	11	-12	1	.	.
COc1ccc(CNC(=O)CS(=O)CC(=O)O)cc1OC (stereo not given)	0.059	1	4	3	-17	0	.	.
Nc1nc(-c2ccc(F)cc2)cc(C(F)(F)F)n1	0.29	-16	-16	.	.	0	.	.
Cn1cccc1/C=C1\CCc2ccccc2C1=O	-1.1	7	-12	24	-1	39*	-2	-7
COc1ccc(CN2CCC(CO)(Cc3ccccc3C(F)(F)F)CC2)c(F)c1	-0.9	8	9	14	-12	1	.	.
COc1ccc(NC(=O)Cn2cccc2)c(OC)c1	0.003	0	-10	.	9	35*	-2	0
O=C(Nc1nnc(-c2ccc(Cl)s2)o1)C1CC1	-0.72	-9	-4	16	4	0	.	.
COc1ccc(C(=O)Nc2cccc(C(C)=O)c2)cc1S(=O)(=O)N1CCOCC1	-0.68	5	-2	.	-16	24*	-1	-12
C/C(=N\NC(=O)CC#N)c1cc2ccc(O)cc2oc1=O	0.85	-3	-54	9	-46	57*	-1	-1
CC(C)(C)c1ccc(C(=O)NCC(=O)OCc2ccc([N+](=O)[O-])cc2)cc1	1.3	-3	-9	28	-4	14*	-2	-7
COc1ccc(CC(=O)NNS(=O)(=O)c2ccccc2)cc1OC	-0.1	4	-13	19	-7	12*	-3	-2
NC(=O)c1cc2ccc(O)cc2oc1=NCc1ccccc1	1.9	3	-79	.	25	79*	10	6
COc1ccc2occ(C(=O)c3cccs3)c2c1	-0.022	-4	-8	.	.	166*	-1	3
O=C(N/N=C/c1cccc(C(F)(F)F)c1)c1cc2c(s1)-c1ccccc1CC2	-0.091	-10	-16	.	.	45*	-1	1
O=C(NC1CCCC1)C(c1ccccc1)N(Cc1cccnc1)C(=O)Cc1cccs1 (stereo not given)	-0.29	1	-5	1	-3	3	.	.
COc1ccc(C(=O)Nc2nc(N)n(-c3ccccc3)n2)cc1	-0.47	0	-11	19	-24	42*	-3	-9
CC(C)N=c1scc(-c2ccco2)n1/N=C/c1ccc(O)c(O)c1	-2.1	-14	-25	.	.	12*	22*	55*
COc1ccc(CN2CCC(N3CCC(C(=O)N4CCOCC4)CC3)CC2)c(F)c1	-0.3	-13	-4	-4	-3	11*	-1	-2
Cn1c(SCC(=O)c2ccc3c(c2)OCO3)nnc1C1COc2ccccc2O1 (stereo not given)	0.41	3	5	.	12	11*	62*	-1
O=C(CN1c2ccccc2Sc2ccccc21)NNC(=O)Nc1cccc(Cl)c1	-0.79	17	-5	15	-1	2	.	.
COc1cc2c(cc1OC)CN(c1nc(-c3cccnc3)nc3ccccc13)CC2	0.12	-15	1	16	-2	-1	.	.
SMILES	Dynein cargo inh	TbHK1 inh	S1P4 antagonist	Calb biofilm kill	S1P3 antag	S1P4 ag	S1P4 ag conf	S1P1 ag
Cc1ccc(NC(=S)NNC(=O)c2ccccc2O)c(C)c1	-0.86	-18	2	11	-1	0	.	.
COc1ccc(/C(C)=N/NS(=O)(=O)c2cc(C)ccc2C)c(OC)c1	-0.26	0	1	10	1	2	.	.
CSc1cccc(CN2CCC(CO)(Cc3ccccc3)CC2)c1	-0.84	2	11	3	4	16*	-2	-6
O=C(O)c1ccc(N=c2oc3cc(O)ccc3cc2C(=O)NCc2ccccc2)cc1	1.1	-8	-37	-4	-23	38*	4	3
CN=c1scc(C)n1/N=C/c1cc(Br)c(O)c(OC)c1	-0.39	-15	1	22	9	2	.	.
Cc1ccc(S(=O)(=O)/N=C2\CN(C)C(=O)N2C)cc1	-0.64	1	-6	15	-5	16*	-1	3
Cc1cc(C)cc(NC(=O)CSc2nnc(-c3ccc(S(=O)(=O)N4CCCC4)cc3)o2)c1	-0.33	-5	-13	.	-16	11*	-3	-6
O=C(CSc1nnc(CNc2ccc(F)cc2)n1Cc1ccccc1)NCc1ccccc1	-0.13	1	6	9	.	2	.	.
CCc1cccc(Nc2cc(C)nc3ncnn23)c1	-0.36	-5	0	12	10	156*	-3	-4
CCn1c(=O)c2cc(C(=O)N(C)c3ccccc3F)sc2c2ccccc21	0.53	-65	-5	11	14	21*	-2	-6
O=C(NN=C1CCCCCCCCCCC1)c1ccncc1	-0.43	-7	-23	1	3	-1	.	.
CN=C(C)/C(C(=O)OC)=C(/O)c1ccc(Cl)cc1Cl	-0.76	-8	-3	14	-2	2	.	.
Cc1ccc2c(c1)N(CC(=O)NC1CCC(C)CC1)C(=O)CO2 (stereo not given)	-0.57	21	-14	.	5	1	.	.
O=C(COC(=O)c1cccc(C(F)(F)F)c1)NCc1ccccc1	1.5	-3	-1	8	-10	23*	-1	7
COCCNC(=O)c1cc(OC)c(OC)cc1[N+](=O)[O-]	-0.2	-4	-10	15	-17	0	.	.
CCc1nnc(NC(=O)C2CCC(CNc3c(N4CCC(C)CC4)c(=O)c3=O)CC2)s1 (stereo not given)	-0.14	-6	-2	20	-18	1	.	.
Cc1ccc(NC(=O)COC(=O)CN2C(=O)COc3ccccc32)cc1	0.34	-1	-15	.	.	29*	-2	3
CCOC(=O)C/C(C)=N/NC(=O)COc1ccccc1C	2.6	0	-17	24	-32	89*	-1	-2
